Measurements published in ChEMBL document CHEMBL4610016, “Synthesis, biological evaluation and anti-proliferative mechanism of fluorine-containing proguanil derivatives” (Bioorg Med Chem, 2020).
Active and inactive are the calls of the source. The calls are words filed in the database; no cut-off is given here.

Experiments:
[1] = tested on: UMUC3; assay: Antiproliferative activity against human UM-UC-3 cells assessed as reduction in cell viability incubated for 72 hrs by MTT assay; type: functional, cell-based; conditions: UMUC3, 72 h
Procedure, shortened: (§1)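 Cells were seeded at 6.0×10³ per well and left 12 h, then treated in triplicate for 72 h. Ranges were 0–8 μM for UMUC3, T24, A2780 and HCT116, and 0–4 μM for A549. MTT (2 mg/mL) replaced the medium for 6 h at 37 °C, followed by DMSO solubilization and OD 490 nm. IC50 was taken as the mean of triplicate measurements. Cells were kept at 37 °C, 5% CO₂.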

[2] = tested on: T-24; assay: Antiproliferative activity against human T24 cells assessed as reduction in cell viability incubated for 72 hrs by MTT assay; type: functional, cell-based; conditions: T-24, 72 h
[3] = tested on: A549; assay: Antiproliferative activity against human A549 cells assessed as reduction in cell viability incubated for 72 hrs by MTT assay; type: functional, cell-based; conditions: A549, 72 h; procedure, shortened: as §1
[4] = tested on: A2780; assay: Antiproliferative activity against human A2780 cells assessed as reduction in cell viability incubated for 72 hrs by MTT assay; type: functional, cell-based; conditions: A2780, 72 h; procedure, shortened: as §1
[5] = tested on: HCT-116; assay: Antiproliferative activity against human HCT116 cells assessed as reduction in cell viability incubated for 72 hrs by MTT assay; type: functional, cell-based; conditions: HCT-116, 72 h
[6] = tested on: HCT-116; assay: Inhibition of colony formation in human HCT116 cells at 2 uM incubated for 6 to 8 days by crystal violet staining based assay; type: functional, cell-based
Procedure, shortened: (§2)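 Colony formation: 8.0×10³ cells per well were seeded, and treatment began after 24 h, in triplicate, for 6–8 days. Ranges were 0–8 μM for UMUC3, T24 and HCT116, 0–4 μM for A2780, and 0–2 μM for A549. Cells were fixed in 10% formaldehyde and stained with 0.1% crystal violet. Colonies were counted, and absorbance was read at 490 nm. Data are the mean of 3 independent experiments.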

[7] = target: T1, AMP-activated protein kinase, AMPK (Homo sapiens) (UniProt P54646+O43741+P54619+Q9UGJ0+Q9Y478+Q13131+Q9UGI9); assay: Activation of AMPK in human UM-UC-3 cells assessed as decrease in p70S6K phosphorylation at 2 uM measured upto 12 hrs by Western blot analysis; type: cell-based
Procedure, shortened: (§3)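 Western blot of bladder cancer cells treated at 2 μM over a 0–12 h time course; separately, a 0–2 μM series was run for 12 h. Lysates were resolved by 8% or 10% SDS-PAGE, transferred to PVDF, and blocked in 5% milk/TBST for 1 h. Primary antibodies were applied overnight at 4 °C and secondaries for 1 h. Phospho- and total AMPK, mTOR, p70S6K and 4EBP1 were probed. Band density was normalized to β-actin, and the mean of 3 independent experiments is reported.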

[8] = target: T1, AMP-activated protein kinase, AMPK (Homo sapiens); assay: Activation of AMPK in human T24 cells assessed as decrease in 4EBP1 phosphorylation at 2 uM measured upto 12 hrs by Western blot analysis; type: cell-based; conditions: T-24; procedure, shortened: as §3
[9] = tested on: T-24; assay: Inhibition of cell migration in human T24 cells at 3 uM incubated for 24 and 48 hrs by cellular scratch assay based microscopic analysis; type: functional
Procedure, shortened: (§4)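 Scratch wound assay. Cells were grown to confluence and scratched with a 10 μL tip, then washed twice with PBS. Compound was added in serum-free medium: 3 μM for UMUC3 and T24, 2 μM for A549. Gaps were photographed at 0, 24 and 48 h, and wound closure distance was measured. Three independent repeats were run.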

[10] = target: T1, AMP-activated protein kinase, AMPK (Homo sapiens); assay: Activation of AMPK in human UM-UC-3 cells assessed as increase in AMPK phosphorylation at 2 uM measured upto 12 hrs by Western blot analysis; type: cell-based; procedure, shortened: as §3
[11] = target: T1, AMP-activated protein kinase, AMPK (Homo sapiens); assay: Activation of AMPK in human UM-UC-3 cells assessed as decrease in 4EBP1 phosphorylation at 2 uM measured upto 12 hrs by Western blot analysis; type: cell-based; procedure, shortened: as §3
[12] = tested on: A549; assay: Inhibition of cell migration in human A549 cells at 2 uM incubated for 24 and 48 hrs by cellular scratch assay based microscopic analysis; type: functional; procedure, shortened: as §4
[13] = tested on: UMUC3; assay: Inhibition of cell migration in human UM-UC-3 cells at 3 uM incubated for 24 and 48 hrs by cellular scratch assay based microscopic analysis; type: functional; procedure, shortened: as §4
[14] = target: T1, AMP-activated protein kinase, AMPK (Homo sapiens); assay: Activation of AMPK in human T24 cells assessed as decrease in p70S6K phosphorylation at 2 uM measured upto 12 hrs by Western blot analysis; type: cell-based; conditions: T-24; procedure, shortened: as §3
[15] = target: T1, AMP-activated protein kinase, AMPK (Homo sapiens); assay: Activation of AMPK in human T24 cells assessed as decrease in mTOR phosphorylation at 2 uM measured upto 12 hrs by Western blot analysis; type: cell-based; conditions: T-24; procedure, shortened: as §3
[16] = target: T1, AMP-activated protein kinase, AMPK (Homo sapiens); assay: Activation of AMPK in human T24 cells assessed as increase in AMPK phosphorylation at 2 uM measured upto 12 hrs by Western blot analysis; type: cell-based; conditions: T-24; procedure, shortened: as §3
[17] = tested on: A2780; assay: Inhibition of colony formation in human A2780 cells at 2 uM incubated for 6 to 8 days by crystal violet staining based assay; type: functional, cell-based; procedure, shortened: as §2
[18] = tested on: UMUC3; assay: Inhibition of colony formation in human UM-UC-3 cells at 2 uM incubated for 6 to 8 days by crystal violet staining based assay; type: functional, cell-based; procedure, shortened: as §2
[19] = target: T1, AMP-activated protein kinase, AMPK (Homo sapiens); assay: Activation of AMPK in human UM-UC-3 cells assessed as decrease in mTOR phosphorylation at 2 uM measured upto 12 hrs by Western blot analysis; type: cell-based; procedure, shortened: as §3
[20] = tested on: T-24; assay: Inhibition of colony formation in human T24 cells at 2 uM incubated for 6 to 8 days by crystal violet staining based assay; type: functional, cell-based; procedure, shortened: as §2
[21] = tested on: A549; assay: Inhibition of colony formation in human A549 cells at 2 uM incubated for 6 to 8 days by crystal violet staining based assay relative to control; type: functional; procedure, shortened: as §2
[22] = tested on: HUVEC; assay: Cytotoxicity against human HUVEC cells assessed as reduction in cell viability incubated for 72 hrs by MTT assay; type: cell-based
Procedure, shortened: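 HUVEC were treated at 0–8 μM for 72 h, and viability was read from concentration-response curves. Values are the average of 3 independent experiments.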

Molecule `CCN(C)C(=N)NC(=N)Nc1ccc(C(F)(F)F)cc1` has an IC50 [1] of 6.9 µM, an IC50 [2] of 5.7 µM and an IC50 [3] of 4.1 µM. It also gave an IC50 [4] of 5.1 µM and an IC50 [5] of 4 µM.

Work on `N=C(NC(=N)NC1CCCC1)Nc1ccc(F)c(F)c1` yielded an IC50 [1] of 7.2 µM, an IC50 [2] of 24.9 µM and an IC50 [3] of 3.5 µM. The IC50 [4] was 9.3 µM and the IC50 [5] was 16.8 µM.

In the case of `CCN(CC)C(=N)NC(=N)Nc1ccc(C(F)(F)F)cc1`, the IC50 [1] is reported as 4.9 µM, the IC50 [2] is reported as 6.2 µM and the IC50 [3] is reported as 3.7 µM. It also gave an IC50 [4] of 3.8 µM and an IC50 [5] of 4.3 µM.

Work on `CCN(CC)C(=N)NC(=N)Nc1ccc(F)c(F)c1` yielded an IC50 [1] of 22.1 µM, an IC50 [2] of 44.8 µM and an IC50 [3] of 7.8 µM. It also gave an IC50 [4] of 20.4 µM and an IC50 [5] of 39.4 µM.

`CC(C)NC(=N)NC(=N)Nc1ccc(C(F)(F)F)cc1` was tested, and the IC50 [1] was 5.2 µM, the IC50 [2] was 4.8 µM and the IC50 [3] was 3.6 µM. It also gave an IC50 [4] of 3.2 µM and an IC50 [5] of 4.8 µM.

Molecule `N=C(NC(=N)NC1CCCC1)Nc1ccc(F)cc1F` has an IC50 [1] of 18.4 µM, an IC50 [2] of 37.8 µM and an IC50 [3] of 4 µM. The IC50 [4] was 14.7 µM and the IC50 [5] was 29.5 µM.

For `CC(C)NC(=N)NC(=N)Nc1ccc(Cl)cc1` [PROGUANIL], the IC50 [1] was 16.3 µM, the inhibition [6] was “Active” and the Activity [7] was “Active”. The Activity [8] was “Active”, the inhibition [9] was “inactive” and the Activity [10] was “inactive”. The Activity [11] was “Active”, the inhibition [12] was “inactive” and the inhibition [13] was “inactive”. For the same molecule, the Activity [14] was “Active”, the IC50 [2] was 18.4 µM and the Activity [15] was “Active”. The IC50 [3] was 3.8 µM, the IC50 [4] was 13 µM and the Activity [16] was “inactive”. The inhibition [17] was “Active”, the inhibition [18] was “Active” and the Activity [19] was “Active”. The IC50 [5] was 8.4 µM and the inhibition [20] was “Active”.

Molecule `CC(C)CNC(=N)NC(=N)Nc1ccc(F)c(F)c1` has an IC50 [1] of 7.1 µM, an IC50 [2] of 42.9 µM and an IC50 [3] of 2.4 µM. For the same molecule, the IC50 [4] was 6.7 µM and the IC50 [5] was 29.7 µM.

With `CCCCCCCNC(=N)NC(=N)Nc1ccc(F)c(F)c1` the IC50 [1] was 2.1 µM, the inhibition [6] was “Active” and the inhibition [9] was “Active”. The inhibition at 2 µM [21] was 100%, the inhibition [12] was “Active” and the inhibition [13] was “Active”. The IC50 [2] was 4.3 µM, the IC50 [3] was 1.5 µM and the IC50 [4] was 1.5 µM. For the same molecule, the inhibition [17] was “Active”, the inhibition [18] was “Active” and the IC50 [5] was 1.8 µM. For the same molecule, the inhibition [20] was “Active” and the IC50 [22] was 6.4 µM.

`N=C(NC(=N)NC1CCCC1)Nc1ccc(C(F)(F)F)cc1` was tested, and the IC50 [1] was 3.3 µM, the inhibition [6] was “Active” and the inhibition [9] was “Active”. For the same molecule, the inhibition at 2 µM [21] was 100%, the inhibition [12] was “Active” and the inhibition [13] was “Active”. For the same molecule, the IC50 [2] was 3.7 µM, the IC50 [3] was 1.8 µM and the IC50 [4] was 2.5 µM. The inhibition [17] was “Active”, the inhibition [18] was “Active” and the IC50 [5] was 3.8 µM. The inhibition [20] was “Active” and the IC50 [22] was 7.3 µM.

In the case of `CC(C)CNC(=N)NC(=N)Nc1ccc(F)cc1F`, the IC50 [1] is reported as 17.3 µM, the IC50 [2] is reported as 40.8 µM and the IC50 [3] is reported as 3.6 µM. The IC50 [4] was 19.8 µM and the IC50 [5] was 21.1 µM.

With `CC(C)CNC(=N)NC(=N)Nc1ccc(C(F)(F)F)cc1` the IC50 [1] was 2 µM, the inhibition [6] was “Active” and the Activity [7] was “Active”. For the same molecule, the Activity [8] was “Active”, the inhibition [9] was “Active” and the Activity [10] was “Active”. The inhibition at 2 µM [21] was 100%, the Activity [11] was “Active” and the inhibition [12] was “Active”. For the same molecule, the inhibition [13] was “Active”, the Activity [14] was “Active” and the IC50 [2] was 3.1 µM. For the same molecule, the Activity [15] was “Active”, the IC50 [3] was 1.3 µM and the IC50 [4] was 2.1 µM. For the same molecule, the Activity [16] was “Active”, the inhibition [17] was “Active” and the inhibition [18] was “Active”. For the same molecule, the Activity [19] was “Active”, the IC50 [5] was 3.5 µM and the inhibition [20] was “Active”. It also gave an IC50 [22] of 8.5 µM.

For `CC(C)NC(=N)NC(=N)Nc1ccc(F)cc1`, the IC50 [1] was > 50 µM, the IC50 [2] was > 50 µM and the IC50 [3] was 7.5 µM. For the same molecule, the IC50 [4] was 28 µM and the IC50 [5] was > 50 µM.

Work on `CC(C)NC(=N)NC(=N)Nc1ccc(F)c(F)c1` yielded an IC50 [1] of 25 µM, an IC50 [2] of 45 µM and an IC50 [3] of 5.2 µM. The IC50 [4] was 26 µM and the IC50 [5] was > 50 µM.
